For orientation: MIC means the least concentration at which growth counts as inhibited. A higher MIC goes with weaker potency. What is called inhibition is the percentage by which the read-out fell short of the control. Low values mean a weak effect, high ones a strong effect.

This is an account of results in ChEMBL document CHEMBL1146375, “Synthetic studies on novel benzimidazolopeptides with antimicrobial, cytotoxic and anthelmintic potential” (2007).

Experiment [1] deals with Bacillus subtilis. As to the kind of experiment: Antibacterial activity against Bacillus subtilis NCIM 2063 after 18 hrs by disc diffusion method. The experiment is classed as functional. A digest of the protocol: (§1)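 Modified Kirby-Bauer disc diffusion. Plates inoculated with spore suspension (about 6 × 10⁴ spores mL^-1). Sterile 6 mm paper discs carried test samples at 10 mg mL^-1; ciprofloxacin disc as reference, DMF disc as negative control. Plates held 18 h at 37 °C. Inhibition zone diameters (mm) averaged over triplicate sets.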
(In general: Agar diffusion results depend on both activity and mobility in agar.)

In experiment [2] the test system is Staphylococcus aureus. As to the kind of experiment: Antibacterial activity against Staphylococcus aureus NCIM 2079 after 18 hrs by disc diffusion method. The experiment is classed as functional. An outline of the steps:
as §1

Experiment [3] deals with Pseudomonas aeruginosa. The experiment is described as follows: Antibacterial activity against Pseudomonas aeruginosa NCIM 2034 after 18 hrs by disc diffusion method. The class given is functional. A digest of the protocol: as §1
In experiment [4] the test system is Escherichia coli. The experiment is described as follows: Antibacterial activity against Escherichia coli NCIM 2065 after 18 hrs by disc diffusion method. The experiment is classed as functional. An outline of the steps: as §1
Experiment [5] has as its system Candida albicans. The experiment is described as follows: Antifungal activity against Candida albicans MUCC 29 after 48 hrs by disc diffusion method. The experiment is classed as functional. A digest of the protocol:
(§2)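 Agar well diffusion on plates inoculated with spore suspension in normal saline from cultures on Sabouraud's broth. Wells punched and loaded with test samples or griseofulvin at 10 mg mL^-1, with DMSO as negative control. Incubated 48 h at 37 °C.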

The test system of experiment [6] is Microsporum audouinii. As to the kind of experiment: Antifungal activity against Microsporum audouinii MUCC 545 after 48 hrs by disc diffusion method. The experiment is classed as functional. An outline of the steps: as §2
Experiment [7] has as its system Trichophyton benhamiae. The experiment is described as follows: Antifungal activity against Trichophyton mentagrophytes MUCC 665 after 48 hrs by disc diffusion method. The class given is functional, Arthroderma benhamiae. An outline of the steps:
as §2

The test system of the next experiment is Aspergillus niger. As to the kind of experiment: Antifungal activity against Aspergillus niger MUCC 177 after 48 hrs by disc diffusion method. The class given is functional. A digest of the protocol:
as §2

Experiment [8] has as its system Bacillus subtilis. As to the kind of experiment: Antibacterial activity against Bacillus subtilis NCIM 2063 after 18 hrs by tube dilution method. The experiment is classed as functional. The conditions noted are these: NCIM 2063, 18 h. An outline of the steps:
(§3)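 Tube dilution MIC. Stock diluted in sterile broth to seven concentrations from 200 to 3.1 […]. Each tube inoculated with one loopful of test bacterium and incubated 18 h at 37 °C. MIC read from presence or absence of growth.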

Experiment [9] deals with Staphylococcus aureus. The experiment is described as follows: Antibacterial activity against Staphylococcus aureus NCIM 2079 after 18 hrs by tube dilution method. The class given is functional. The conditions noted are these: NCIM 2079, 18 h. An outline of the steps: as §3
Experiment [10] relates to Pseudomonas aeruginosa. The experiment is described as follows: Antibacterial activity against Pseudomonas aeruginosa NCIM 2034 after 18 hrs by tube dilution method. The experiment is classed as functional. The conditions noted are these: NCIM 2034, 18 h. An outline of the steps:
as §3

Experiment [11] concerns Escherichia coli. As to the kind of experiment: Antibacterial activity against Escherichia coli NCIM 2065 after 18 hrs by tube dilution method. The experiment is classed as functional. As to conditions: NCIM 2065, 18 h.
Experiment [12] concerns Candida albicans. The experiment is described as follows: Antifungal activity against Candida albicans MUCC 29 after 48 hrs by tube dilution method. The class given is functional. An outline of the steps: (§4)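 Tube dilution MIC as for bacteria (seven concentrations, 200–3.1 […]), with DMSO in place of DMF. Tubes inoculated with fungal culture and incubated 48 h at 37 °C. MIC read from presence or absence of growth.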

The subject of experiment [13] is Microsporum audouinii. As to the kind of experiment: Antifungal activity against Microsporum audouinii MUCC 545 after 48 hrs by tube dilution method. The experiment is classed as functional. An outline of the steps: as §4
Experiment [14] relates to Trichophyton benhamiae. As to the kind of experiment: Antifungal activity against Trichophyton mentagrophytes MUCC 665 after 48 hrs by tube dilution method. The experiment is classed as functional, Arthroderma benhamiae. A digest of the protocol: as §4
In experiment [15] the test system is Eudrilus. As to the kind of experiment: Anthelmintic activity against Eudrilus sp. assessed as mean paralyzing time. The experiment is classed as functional. An outline of the steps:
(§5)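 Earthworms exposed to test suspensions at 2 mg mL^-1 (0.2% w/v), made by triturating compound with Tween 80 (0.5%) and distilled water, then mechanically stirred 30 min. Mebendazole suspension prepared alike as reference. Paralysis and death times recorded; death confirmed by no movement in 50 °C water. Means from triplicate sets.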

In experiment [16] the test system is Eudrilus. As to the kind of experiment: Anthelmintic activity against Eudrilus sp. assessed as mean death time. The class given is functional. A digest of the protocol:
(§6)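 Earthworms exposed to test suspensions at 2 mg mL−1, prepared by triturating compound with Tween 80 (0.5%) and distilled water, stirring 30 min, then diluting to 0.2% w/v. Mebendazole suspension was made the same way. Death was confirmed by moving worms into 50 °C warm water and looking for movement. Mean death time (min) taken from triplicate sets.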

Experiment [17] is described as follows: Growth inhibition of DLA cells at 250 ug/mL after 3 hrs. The class given is functional. As to conditions: Mus musculus. An outline of the steps:
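DLA and EAC cells passaged intraperitoneally in albino mice, harvested after 15–20 days and adjusted to 1 × 10⁶ cells/mL. Dilutions in Dulbecco's medium (500–31.25, some down to 3.91 µg/mL; 5-FU reference) mixed 1:1 with cells and held 3 h at 37 °C. Trypan blue exclusion gave % growth inhibition; CTC50 by graphical extrapolation.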

A short description of experiment [18]: Anthelmintic activity against Megascoplex konkanensis ICARBC 211 assessed as mean paralyzing time. The experiment is classed as functional. An outline of the steps:
as §5

The nature of experiment [19]: Anthelmintic activity against Megascoplex konkanensis ICARBC 211 assessed as mean death time. The class given is functional. An outline of the steps: as §5
The test system of experiment [20] is Pontoscolex corethrurus. As to the kind of experiment: Anthelmintic activity against Pontoscolex corethrurus ICARBC 408 assessed as mean paralyzing time. The class given is functional. A digest of the protocol: as §5
In experiment [21] the test system is Pontoscolex corethrurus. The experiment is described as follows: Anthelmintic activity against Pontoscolex corethrurus ICARBC 408 assessed as mean death time. The class given is functional. An outline of the steps: as §6

The structures appear in SMILES notation. Values after ≈ are worked out from the molar mass of the structure shown.

With `COC(=O)[C@@H]1CCCN1C(=O)c1ccc(-c2nc3cc(C)c(C)cc3[nH]2)cc1`, the “inhibition zone (IZ)” value amounted to 13 mm in the experiment with Bacillus subtilis [1]; 11 mm with Staphylococcus aureus [2]; 22 mm with Pseudomonas aeruginosa [3]; 17 mm in the experiment with Escherichia coli [4]; 16 mm with Candida albicans [5]; 9 mm with Microsporum audouinii [6]. The “inhibition zone (IZ)” value worked out at 13 mm with Trichophyton benhamiae [7] and 17 mm in the experiment with Aspergillus niger. Besides, the MIC in the experiment on Bacillus subtilis [8] was determined as 6 µg/mL (≈ 15.9 µM); with Staphylococcus aureus [9], 12.5 µg/mL (≈ 33.1 µM); against Pseudomonas aeruginosa [10] it was 6 µg/mL (≈ 15.9 µM); against Escherichia coli [11] it was 12.5 µg/mL (≈ 33.1 µM); in the experiment on Candida albicans [12] it was 6 µg/mL (≈ 15.9 µM); in the experiment on Microsporum audouinii [13], 25 µg/mL (≈ 66.2 µM). Moreover, the MIC against Trichophyton benhamiae [14] is 6 µg/mL (≈ 15.9 µM). Also, the Time is listed as 32.25 min in the experiment on Eudrilus [15], 45.34 min with Eudrilus [16], 35.57 min with Pontoscolex corethrurus [20] and 50.26 min in the experiment with Pontoscolex corethrurus [21]. Moreover, the inhibition at 250 µg/mL in [17] amounted to 18.4%. Also, the TIME in experiment [18] was determined as 0.473 h; in experiment [19] it was 0.676 h.

Regarding `COC(=O)[C@H](CCCNC(=N)N[N+](=O)[O-])NC(=O)c1ccc(-c2nc3cc(C)c(C)cc3[nH]2)cc1`, the “inhibition zone (IZ)” value was 14 mm in the experiment on Bacillus subtilis [1]; 9 mm in the experiment with Staphylococcus aureus [2]; 23 mm with Pseudomonas aeruginosa [3]; 17 mm with Escherichia coli [4]; 15 mm in the experiment with Candida albicans [5]; 8 mm in the experiment with Microsporum audouinii [6]. Further, the “inhibition zone (IZ)” value in the experiment on Trichophyton benhamiae [7] was determined as 12 mm; in the experiment with Aspergillus niger it was 15 mm. For the same compound, the MIC with Bacillus subtilis [8] was found to be 12.5 µg/mL (≈ 26 µM); against Staphylococcus aureus [9] it was 25 µg/mL (≈ 51.9 µM); in the experiment with Pseudomonas aeruginosa [10], 6 µg/mL (≈ 12.5 µM); in the experiment on Escherichia coli [11], 12.5 µg/mL (≈ 26 µM); in the experiment on Candida albicans [12] it was 12.5 µg/mL (≈ 26 µM); in the experiment with Microsporum audouinii [13], 12.5 µg/mL (≈ 26 µM). Besides, the MIC against Trichophyton benhamiae [14] worked out at 12.5 µg/mL (≈ 26 µM). The Time in the experiment on Eudrilus [15] was found to be 18.67 min; with Eudrilus [16], 28.21 min; in the experiment with Pontoscolex corethrurus [20] it was 21.65 min; in the experiment with Pontoscolex corethrurus [21], 35.22 min. In addition, the results for the TIME in [18] and in experiment [19] were 0.309 h and 0.443 h, respectively.

Take `Cc1cc2nc(-c3ccc(O)c(C(=O)N[C@@H](C)C(=O)N[C@H](C(=O)N[C@@H](C)C(=O)O)C(C)C)c3)[nH]c2cc1C`: the “inhibition zone (IZ)” value amounted to 14 mm in the experiment with Bacillus subtilis [1]; 11 mm with Staphylococcus aureus [2]; 21 mm in the experiment with Pseudomonas aeruginosa [3]; 17 mm with Escherichia coli [4]; 19 mm in the experiment with Candida albicans [5]; 11 mm in the experiment with Microsporum audouinii [6]. Besides, the “inhibition zone (IZ)” value stood at 15 mm with Trichophyton benhamiae [7] and 17 mm in the experiment with Aspergillus niger. Further, the MIC against Bacillus subtilis [8] was 6 µg/mL (≈ 11.5 µM); in the experiment with Staphylococcus aureus [9], 25 µg/mL (≈ 47.7 µM); against Pseudomonas aeruginosa [10], 6 µg/mL (≈ 11.5 µM); in the experiment on Escherichia coli [11], 25 µg/mL (≈ 47.7 µM); against Candida albicans [12], 6 µg/mL (≈ 11.5 µM); in the experiment on Microsporum audouinii [13], 6 µg/mL (≈ 11.5 µM). The lowest concentration to inhibit growth against Trichophyton benhamiae [14] (MIC) was 6 µg/mL (≈ 11.5 µM). Besides, the Time in the experiment on Eudrilus [15] worked out at 25.18 min; in the experiment with Eudrilus [16], 36.14 min; with Pontoscolex corethrurus [20], 29.65 min; with Pontoscolex corethrurus [21], 41.6 min. Besides, the TIME in experiment [18] was 0.42 h; in experiment [19] it was 0.57 h.
